Test results reported in ChEMBL document CHEMBL3797027, “Potent anti-proliferative actions of a non-diuretic glucosamine derivative of ethacrynic acid” (Bioorg Med Chem Lett, 2016).
Calls of active or inactive are those of the source. The rule behind the calls is not given here.

Columns and labels:
MDA-MB-231 = assay: Cytotoxic activity against human MDA-MB-231 cells assessed as inhibition of cell proliferation incubated for 72 hrs by MTT assay; format: functional, cell-based
Procedure, shortened: (§1)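 MTT cell survival assay. IC50 is the concentration that inhibits tumour cell proliferation by 50%, read from cell survival curves. Values are given as mean ± SD of three independent experiments.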

MCF7 = assay: Cytotoxic activity against human MCF7 cells assessed as inhibition of cell proliferation incubated for 72 hrs by MTT assay; format: functional, cell-based; conditions: MCF7, 72 h; procedure, shortened: as §1
HT-29 = assay: Cytotoxic activity against human HT-29 cells assessed as inhibition of cell proliferation incubated for 72 hrs by MTT assay; format: functional, cell-based; conditions: HT-29, 72 h; procedure, shortened: as §1
[1] = Cytotoxic activity against human HT1080 cells assessed as inhibition of cell proliferation incubated for 72 hrs by MTT assay; format: functional, cell-based; conditions: HT-1080, 72 h; procedure, shortened: as §1
[2] = Cytotoxic activity against human GBM10 cells assessed as inhibition of cell proliferation incubated for 72 hrs by MTT assay; format: functional, cell-based; conditions: GBM10, 72 h; procedure, shortened: as §1
[3] = Cytotoxic activity against human SKBR3 cells assessed as inhibition of cell proliferation incubated for 72 hrs by MTT assay; format: functional, cell-based; conditions: SK-BR-3, 72 h; procedure, shortened: as §1
[4] = Cytotoxic activity against human HCT116 cells assessed as inhibition of cell proliferation incubated for 72 hrs by MTT assay; format: functional, cell-based; conditions: HCT-116, 72 h; procedure, shortened: as §1
MDA-MB-468 = assay: Cytotoxic activity against human MDA-MB-468 cells assessed as inhibition of cell proliferation incubated for 72 hrs by MTT assay; format: functional, cell-based; conditions: MDA-MB-468, 72 h; procedure, shortened: as §1
[5] = Cytotoxic activity against human H1299 cells assessed as inhibition of cell proliferation incubated for 72 hrs by MTT assay; format: functional, cell-based; conditions: NCI-H1299, 72 h; procedure, shortened: as §1
Mus musculus = assay: Toxic diuretic effect in 12 hrs fasted CD1 mouse assessed as increase in urine output at 10 mg/kg, ip measured 0 to 6 hrs post dose relative to untreated control; format: toxicity, organism-based; conditions: in vivo
Procedure, shortened: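 Female CD-1 mice fasted 12 h, then given compound IP at 10 mg/kg in PEG/EtOH/H2O (54:14:32). Vehicle control group included. Mice were housed singly in metabolic cages with free access to water. Voided urine was collected in graduated tubes under the cages over 0–6 h and 6–24 h after injection.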

[6] = Cytotoxic activity against human SF188 cells assessed as inhibition of cell proliferation incubated for 72 hrs by MTT assay; format: functional, cell-based; conditions: SF-188, 72 h; procedure, shortened: as §1
[7] = Cytotoxic activity against human MCF10A cells assessed as inhibition of cell proliferation incubated for 72 hrs by MTT assay; format: cell-based; conditions: mcf-10a; procedure, shortened: as §1

Compound	IC50 (MDA-MB-231; MDA-MB-231, 72 h) [µM]	IC50 (MCF7) [µM]	IC50 (HT-29) [µM]	IC50 [1] [µM]	IC50 [2] [µM]	IC50 [3] [µM]	IC50 [4] [µM]	IC50 (MDA-MB-468) [µM]	IC50 [5] [µM]	fold change (FC) (Mus musculus)	IC50 [6] [µM]	growth inhibition (GI) (MDA-MB-231)	Activity [7]
C=C(CC)C(=O)c1ccc(OCC(=O)O)c(Cl)c1Cl [ETHACRYNIC ACID]	45.2	28.9	62.4	54.5	29.9	34.2	30.2	81.5	44.3	<= 6	31.7	–	–
N[C@H]1C(O)O[C@H](CO)[C@@H](O)[C@@H]1O (stereo partly drawn) [GLUCOSAMINE]	–	–	–	–	–	–	–	–	–	–	–	inactive	Non-toxic
